According to the RNAGym collection of RNA variant scans (doi:10.1126/science.aae0568):
This sample holds only a part of the variants without activity.

B1: tRNA (parent)
chain: GUUCCGUUGGCGUAAUGGUAACGCGUCUCCCUCCUAAGGAGAAGACUGCGGGUUCGAGUCCCGUACGGAACG

Variants of: B1
Test: yeast fitness relative to wild type (ratio to wild type); higher = fitter; tRNA-Arg(CCU), competitive growth, 37 C, YPD
In short: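 Variants of the tRNA-Arg(CCU) gene, chemically synthesised with a 3% per-site mutation rate at 69 sites, were placed at the native genomic locus in Saccharomyces cerevisiae. The pooled strains were competed in YPD at 37°C for 24 hours in six parallel replicates. Gene amplicons from the start population and from each end population were read by 100-nucleotide paired-end sequencing. Darwinian fitness relative to wild type came from changes in genotype frequencies; genotypes needed ≥ 100 starting reads, and estimates < 0.5 were set to 0.5.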

Variant	yeast fitness
GUUGCGUUGGCGUAAUGGUAACGCGUCUCCAUCCUAAGGAGCAGACUGCGGGUUCGAGUCCCGUACGGAACG	≤ 0.5
GUUGCGUUGGCGUAAUGGUAACGCGUCUCCUUCCUAAGGAGAAGACUCCGGGUUCGAGUCCCGUACGGAACG	0.647
GUUGCGUUGGCGUAAUGGUAACGCGUCUCCCUUCUAAGGAGAAGACUGCGGGUUAGAGUCCCGUACGGAACG	≤ 0.5
GUUGCGUUGGCGUAAUGGUAACGCGUCUACCUCCUAAGGAGAAGACUGCGGGUUCGAGUCCCGUACGGAACG	0.757
GUUGCGUUGGCGUAAUGGUAACGCGUCUUCCUCCUAAGGAGAGGACUGCGGGGUCGAGUCCCAUACGGAACG	≤ 0.5
GUUGCGUUGGCGUAAUGGUAACGCGUCUCCAUCCUAAGGAGAAGACUGCGGGUUCGAGUCUCGUACGGAACG	≤ 0.5
GUUGCGUUGGUGUAAUGGUAACGCGUCUCCCUACUAAGGAGAAGACUGCGGGUUCGAGCCCCGUACGGAACG	0.707
GUUGCGUUGGCGUAAUGGUAACGCGUCUCCCUCCUAAGGAGAAGACUGCGGGUUCGAGUGCCGUACGGAACG	0.615
GUUGCGUUGGCGUAAUGGUAACGCGUCUCGCUCCUAAAGAGUAGACUGCGGGUUCGAGUCCCGUACGGAACG	≤ 0.5
GUUGCGUUGGCGUAAUGGUAAAGCGUCUCCCUCCUAAGGAGAAGACUGCGGGUUCGAGUCCCGUACGGAACG	0.767
GUUGCGUUGGCAUAAUGGUAACGUGUCUCCCUCCUAAGGAGAAGACUGCGGGUUCGAGUCCCGUACGGACCG	≤ 0.5
GUUGCGUUGGCGUAAUGGUAAUGCGUUUCCCUCCUAAGGAGAAGACUGCGGGUUCGAGUCCCGUACGGAACG	0.657
GUUGCGUUGGCGUAAUGGUAACGCGUGUCCCUCCUAAGGAGAAGAGUGCGGGUCCGAGUCCCGUACGGAACG	0.64
GUUGCGUUGGCGUAAUGGUAACGUGUCUCCCUGCUAAGGAGAAGACUGCGGGUUCGAGUCCCGUUUGGCACG	0.584
GUUGCGUUGGCGUAAUGGUAACGUGUCUCCCUCCUAAGGAGAAGCCUGCGGGUUCGAGUCCCGUACGGAACG	0.6
GUUGCGUUGGCGUAAUGGUAAGGUGUCUCCCUCCUAAGGAAAAGACUGCGGGUUCGAGUCCCGUACGGAACG	≤ 0.5
GUUGCGUUGGCGUAAUGGUAACGCGUCUCCCUACUAAGGAGAAGACUGCGGGUUCGAGUCCCGUACGGAACG	0.653
GUUGCGUUGGCGUAAUGGUAAUGCGUCUCACUCUUAACGAGAAGACUGCGGGUUCGAGUCCCGUACGGAACG	≤ 0.5
GUUGCGUUGGCGUAAUGGUAACGGGUCUCCCUCCUAAGGAGAAGACUGCGGGUUCGAGUCCCGUACGGAACG	0.617

Variant	yeast fitness
GUUGCGUUGGCGUAAUGGUAACGGAUCUCCCUCCAAAGGAGAAGACUGCGCGUUCGAGUCCCGUACGGAACG	≤ 0.5
GUUGCGUUGGCGUAAUGGUAACGCGUCUCACUCCUAAGGAGAAGUCUGCGGGUUUGAGUCCCGUACGGAACG	≤ 0.5
GUUGCGUUGGCGUAAUGGUAACGCGUCUCCCUCCUAAGGAGAAGACUGCGGGUUCGAGUUGCGUACGGAACG	≤ 0.5
GUUGCGUUGGCGUAAUGGUAACGCGUCUCCCUCCUAAGGAGAAGACUGCGGGUUCGAGUCACGUACAGAACG	0.553
GUUGCGUUGCCGUAAUGGUAACGCGUCUCCCUCUUAAGGAGAAGAGUGCGGGUUCGAGUCCCGUACGGAACG	≤ 0.5
GUUGCGUUAGCGUAAUGGUAACGCGUUUCCCUCCUAAGGAGAAGAGUACGGGUUCGAGUCCGGUACGCAACG	≤ 0.5
GUUGCGUUGGCGUAAUGGUAACGCGUCUACCUGCUAAGGAGAAGCCUGCGGGUUCGAGUCCCGUACGGAACG	0.588
GUUGCGUUGGUGUUAUGGUAACGCGUCUCGCUCCUAAGGAGAAGACUGCGGGUUCGAGUCCCGUACGGUACG	≤ 0.5
GUUGCGUUGGCGUAAUGGUAACGCGUUUCCCUCCUAAGGAGAAGACUGCGGGUUCGACUCCCGUACGGAACG	0.71
GUUGCCUUGGCGUAAUGGUAACGCAUCUACAUGCUAAGGACAAGACUGCGGGUUCGAGUCCCGUACGGAACG	≤ 0.5
GUUGCGUUGGCGUAAUGGUAACGGGUCUCCCUCCUAAGGAGAAGACUGCGGGUUCGACUCCCGUACGGAACG	≤ 0.5
GUUGCGUUGGCGUAAUGGUAACGAGUCUCCCUCCUAAGGAGAAGAUUGCGGGUUCGAGUCCCGUACGGAGCG	≤ 0.5
GUUGCGUUGGCGUAAUGGUAACGCGUCUCCCUCCUAAGGAGAAGAUUGCGGGUUCGAGUCCCGUACGGAACG	0.861
GUUGCGUUGGCGUAAUGGUAACGCGUCUCCCUCCUAAGGAGAAGAAUGCGGGUUCGAGUCCCGUACGGAACG	0.915
GUUGCGUUGGCGUAAUGGUAACGCGUCUCACUCCUAAGGAGAAGACUGCUGGUUCGAGUCCCGUAUGGAACG	≤ 0.5
GUUGCGUUGGCGUAAUGGUAACGCGUCUCCGUCCUAAUGAGAAGACUGCGGGUUCGAGUCCCGUACGGAACG	≤ 0.5
GUUGCGUUCGCGUAAUGGUAACGCGUCUCCCUCAUGAGGCGAAGACUGCGGGUUCGAGUCCCGUACGGAACG	≤ 0.5
GUUGCGUUGGCGUAAUGGUAACGCGUCUCCCUCUUAAGGAGAAGACUGAGGGUCCGAGUCCCGUACGGUACG	≤ 0.5
GUUGCCUUGGCGUAAUGGUAACGCGUCUCCCUCCUAAGGAGAUGACUACGGGUUCGAGUCCCGUAGGGAACG	0.512
